How the values were obtained:
OVCAR-8 = experiment: Growth inhibition in OVCAR8 cells; assay type: functional; conditions: Homo sapiens
OVCAR-5 = experiment: Growth inhibition in OVCAR5 cells; assay type: functional; conditions: Homo sapiens
[1] = Growth inhibition in HCC15 cells; assay type: functional; conditions: Homo sapiens
HCC 2998 = experiment: Growth inhibition in HCC2998 cells; assay type: functional; conditions: Homo sapiens
SNB-75 = experiment: Growth inhibition in SNB75 cells; assay type: functional; conditions: Homo sapiens
HOP-92 = experiment: Growth inhibition in HOP92 cells; assay type: functional; conditions: Homo sapiens
DU-145 = experiment: Growth inhibition in DU145 cells; assay type: functional; conditions: Homo sapiens
SW-620 = experiment: Growth inhibition in SW620 cells; assay type: functional; conditions: Homo sapiens
[2] = Growth inhibition in HS 578T cells; assay type: functional; conditions: Homo sapiens
PC-3 = experiment: Growth inhibition in PC3 cells; assay type: functional; conditions: Homo sapiens
SK-OV-3 = experiment: Growth inhibition in SKOV3 cells; assay type: functional; conditions: Homo sapiens
OVCAR-3 = experiment: Growth inhibition in OVCAR-3 cells; assay type: functional; conditions: Homo sapiens
SK-MEL-5 = experiment: Growth inhibition in SK-MEL-5 cells; assay type: functional; conditions: Homo sapiens
UACC-257 = experiment: Growth inhibition in UACC257 cells; assay type: functional; conditions: Homo sapiens
[3] = Cytotoxicity against P-glycoprotein-overexpressing KB-V1 cell line; assay type: cell-based; conditions: Homo sapiens
Outline: (§1)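 Log-phase cells were diluted to 20 000–30 000 cells/mL, seeded, and left to attach overnight. They were then exposed to compounds at 10^–5–10^–12 M for 72 h at 37 °C in 5% CO2. Viable cells were measured by MTT, with absorbance read at 595 nm. Each compound ran in triplicate in at least three independent assays. IC50 came from nonlinear regression, and average values were reported.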

ACHN = experiment: Growth inhibition in ACHN cells; assay type: functional; conditions: Homo sapiens
KM12 = experiment: Growth inhibition in KM12 cells; assay type: functional; conditions: Homo sapiens
U-251 = experiment: Growth inhibition in U251cells; assay type: functional; conditions: Homo sapiens
HOP-62 = experiment: Growth inhibition in HOP62 cells; assay type: functional; conditions: Homo sapiens
UO-31 = experiment: Growth inhibition in UO31 cells; assay type: functional; conditions: Homo sapiens
SF-268 = experiment: Growth inhibition in SF268 cells; assay type: functional; conditions: Homo sapiens
HeLa = experiment: Cytotoxicity against HeLa cell line; assay type: cell-based; conditions: Homo sapiens; outline: as §1
TK-10 = experiment: Growth inhibition in TK10 cells; assay type: functional; conditions: Homo sapiens
NCI-H226 = experiment: Growth inhibition in NCI-H226 cells; assay type: functional; conditions: Homo sapiens
SK-MEL-2 = experiment: Growth inhibition in SK-MEL-2 cells; assay type: functional; conditions: Homo sapiens
SF-539 = experiment: Growth inhibition in SF539 cells; assay type: functional; conditions: Homo sapiens
SF-295 = experiment: Growth inhibition in SF295 cells; assay type: functional; conditions: Homo sapiens
NCI-H460 = experiment: Growth inhibition in NCI-H460 cells; assay type: functional; conditions: Homo sapiens
SK-MEL-28 = experiment: Growth inhibition in SK-MEL-28 cells; assay type: functional; conditions: Homo sapiens
T47D = experiment: Growth inhibition in T47D cells; assay type: functional; conditions: Homo sapiens
CAKI-1 = experiment: Growth inhibition in CAK1-1 cells; assay type: functional; conditions: Homo sapiens
HL-60 = experiment: Growth inhibition in HL60 cells; assay type: functional; conditions: Homo sapiens
BT-549 = experiment: Growth inhibition in BT549 cells; assay type: functional; conditions: Homo sapiens
SN12C = experiment: Growth inhibition in SN12C cells; assay type: functional; conditions: Homo sapiens
NCI-H322M = experiment: Growth inhibition in NCI-H322M cells; assay type: functional; conditions: Homo sapiens
M14 = experiment: Growth inhibition in M14 cells; assay type: functional; conditions: Homo sapiens
ZR-75-1 = experiment: Cytotoxicity against ZR-75-1 cell line; assay type: cell-based; conditions: Homo sapiens; outline: as §1
COLO 205 = experiment: Growth inhibition in COLO205 cells; assay type: functional; conditions: Homo sapiens
OVCAR-4 = experiment: Growth inhibition in OVCAR4 cells; assay type: functional; conditions: Homo sapiens
K562 = experiment: Growth inhibition in K562 cells; assay type: functional; conditions: Homo sapiens
UACC-62 = experiment: Growth inhibition in UACC62 cells; assay type: functional; conditions: Homo sapiens
HCT-116 = experiment: Cytotoxicity against HCT116 cell line; assay type: cell-based; conditions: Homo sapiens; outline: as §1
MDA-MB-435 = experiment: Growth inhibition in MDA-MB-435 cells; assay type: functional; conditions: Homo sapiens
Tubulin = experiment: Inhibition of tubulin polymerization; assay type: protein-complex assay, Homo sapiens
Outline: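 Kit-based assay run per the manufacturer's instructions. Tubulin (>99% pure, 3 mg/mL) in G-PEM buffer, in a prewarmed plate with compound at 0.03–30 μM. OD340 nm read every 60 s at 37 °C for 1 h.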

CCRF-CEM = experiment: Growth inhibition in CCRF-CEM cells; assay type: functional; conditions: Homo sapiens
RXF 393 = experiment: Growth inhibition in RXF393 cells; assay type: functional; conditions: Homo sapiens
HT-29 = experiment: Growth inhibition in HT29 cells; assay type: functional; conditions: Homo sapiens
[4] = Growth inhibition in MDA-MB-231/ATCC cells; assay type: functional; conditions: Homo sapiens
NCI/ADR-RES = experiment: Growth inhibition in NCI/ADR-RES cells; assay type: functional; conditions: Homo sapiens
IGROV-1 = experiment: Growth inhibition in IGROV1 cells; assay type: functional; conditions: Homo sapiens
EKVX = experiment: Growth inhibition in EKVX cells; assay type: functional; conditions: Homo sapiens
LOX IMVI = experiment: Growth inhibition in LOX IMVI cells; assay type: functional; conditions: Homo sapiens
A549 = experiment: Growth inhibition in A549 cells; assay type: functional; conditions: Homo sapiens
NCI-H23 = experiment: Growth inhibition in NCI-H23 cells; assay type: functional; conditions: Homo sapiens
SNB-19 = experiment: Growth inhibition in SNB19 cells; assay type: functional; conditions: Homo sapiens
A498 = experiment: Growth inhibition in A498 cells; assay type: functional; conditions: Homo sapiens
MCF7 = experiment: Growth inhibition in MCF7 cells; assay type: functional; conditions: Homo sapiens
NCI-H522 = experiment: Growth inhibition in NCI-H522 cells; assay type: functional; conditions: Homo sapiens
[5] = Cytotoxicity against KB-3-1 cell line; assay type: cell-based; conditions: Homo sapiens; outline: as §1
[6] = Growth inhibition in HCC116 cells; assay type: functional; conditions: Homo sapiens
786-0 = experiment: Growth inhibition in 786-0 cells; assay type: functional; conditions: Homo sapiens

COc1cc(-c2nncn2-c2ccc3c(ccn3C)c2)cc(OC)c1OC
GI50 (OVCAR-8): 42.7 nM
GI50 (OVCAR-5): 47.9 nM
GI50 [1]: 35.5 nM
GI50 (HCC 2998): 24 nM
GI50 (SNB-75): 12.9 nM
GI50 (HOP-92): 83.2 nM
GI50 (DU-145): < 10 nM
GI50 (SW-620): 33.9 nM
GI50 [2]: 16.2 nM
GI50 (PC-3): 19.5 nM
GI50 (SK-OV-3): 31.6 nM
GI50 (OVCAR-3): < 10 nM
GI50 (SK-MEL-5): 14.1 nM
GI50 (UACC-257): 245 nM
IC50 [3]: 20.8 nM
GI50 (ACHN): 34.7 nM
GI50 (KM12): < 10 nM
GI50 (U-251): 33.1 nM
GI50 (HOP-62): 18.6 nM
GI50 (UO-31): 32.4 nM
GI50 (SF-268): < 10 nM
IC50 (HeLa): 8.73 nM
GI50 (TK-10): < 10 nM
GI50 (NCI-H226): 85100 nM
GI50 (SK-MEL-2): 166 nM
GI50 (SF-539): < 10 nM
GI50 (SF-295): < 10 nM
GI50 (NCI-H460): 33.1 nM
GI50 (SK-MEL-28): < 10 nM
GI50 (T47D): 44.7 nM
GI50 (CAKI-1): < 10 nM
GI50 (HL-60): 41.7 nM
GI50 (BT-549): 37.1 nM
GI50 (SN12C): 63.1 nM
GI50 (NCI-H322M): < 10 nM
GI50 (M14): 18.6 nM
IC50 (ZR-75-1): 23.8 nM
GI50 (COLO 205): 28.8 nM
GI50 (OVCAR-4): 1050 nM
GI50 (K562): 14.8 nM
GI50 (UACC-62): < 10 nM
IC50 (HCT-116): 7.39 nM
GI50 (MDA-MB-435): < 10 nM
IC50 (Tubulin): 3000 nM
GI50 (CCRF-CEM): 32.4 nM
GI50 (RXF 393): < 10 nM
GI50 (HT-29): 22.9 nM
GI50 [4]: 30.9 nM
GI50 (NCI/ADR-RES): 20.9 nM
GI50 (IGROV-1): 35.5 nM
GI50 (EKVX): < 10 nM
GI50 (LOX IMVI): 56.2 nM
GI50 (A549): 37.1 nM
GI50 (NCI-H23): 45.7 nM
GI50 (SNB-19): 44.7 nM
GI50 (A498): 15.8 nM
GI50 (MCF7): 43.6 nM
GI50 (NCI-H522): < 10 nM
IC50 [5]: 9.9 nM
GI50 [6]: 30.9 nM
GI50 (786-0): 32.4 nM
